Where two headings read alike, the source gives them in different places. Each block holds one molecule with its values, some of them ahead of it.
How the values were obtained:
DR5 [1] = test: DR5 immunoblot, MDA-MB-468 cells; format: cell-based; conditions: MDA-MB-468, 24 h; for Effect on DDA-induced DR5 upregulation and oligomerization: with 2.5 μM dMtcyDTDO, 20 μM CEAPIN-A7, 10 μM KIRA-6, 10 μM AMG-44; for DR5 levels and disulfide bonding (electrophoretic mobility): non-reducing immunoblot, dFtcyDTDO 2.5 μM, Tunicamycin 500 ng/ml, PERKi alone
DR5 [2] = test: DR5 immunoblot with autophagy/lysosome inhibitors; format: cell-based; conditions: inhibitor alone, absence of DDA treatment, versus vehicle
DR5 [3] = test: DR5 immunoblot, HaCaT keratinocytes; format: cell-based, human; conditions: 2.5 μM, 24 h, reducing immunoblot
DR5 [4] = test: DR5 immunoblot, MCF10A cells; format: cell-based; conditions: non-transformed MCF10A, 2.5 μM, 24 h, reducing immunoblot
012/LVM2/LR10 tumors = test: 012/LVM2/LR10 xenograft tumor study, H&E tumor histology; format: in vivo; conditions: 10 mg/kg dMtcyDTDO, 20 days, mice bearing 012/LVM2/LR10 tumors, versus vehicle
[5] = Metabolic stability in human liver microsomes; conditions: supplemented with NADPH (1 mM); substrate 10 μM; 1 mg/ml protein
DR5 [6] = test: DR5 immunoblot, T47D cells; format: cell-based; conditions: 2.5 μM, 24 h, reducing immunoblot
DcR2 = DcR2 immunoblot; format: cell-based; conditions: after dFtcyDTDO treatment
protein synthesis = test: Protein synthesis assay; format: cell-based; conditions: 24 h pre-treatment, 2 h pulse
MET [7] = test: MET/PCSK9 maturation; format: cell-based; conditions: MDA-MB-468, PERKi alone 1 μM, 24 h
MET [8] = test: MET/PCSK9 maturation; format: cell-based; conditions: HepG2, PERKi alone 1 μM, 24 h
Method in brief: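 HepG2 cells were grown in 10% FBS–DMEM at 37°C and 5% CO₂, then treated for 24 h. Cell lysates were run on immunoblots, under reducing conditions for MET.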

WM793 melanoma cells = test: MTT cell viability assay, WM793; format: cell-based; conditions: 72 h
Method in brief: (§1)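 Cells in 10% FBS–DMEM were seeded at 7,500 per well and kept 24 h at 37°C, then exposed to test compound for 72 h at 37°C. After medium removal they received 0.5 mg/ml MTT in PBS for 1 h at 37°C. Formazan was dissolved in DMSO and absorbance read at 570 and 690 nm. At least quadruplicate technical and three biological replicates were run.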

[9] = system: MDA-MB-468 breast cancer cells; test: MTT cell viability assay, MDA-MB-468; format: cell-based; conditions: 72 h
Method in brief: as §1

Molecule: O=C(Nc1cnn(Cc2ccc(C(F)(F)F)cc2C(F)(F)F)c1)c1cc(-c2ccco2)on1 [CEAPIN-A7]
Effect on DDA-induced DR5 upregulation and oligomerization (DR5 [1]): without effect

Molecule: CCN(CC)CCCC(C)Nc1ccnc2cc(Cl)ccc12 (stereo not drawn) [Chloroquine]
DR5 levels (DR5 [2]): increased DR5 levels

Molecule: CO/C1=C\C(C)=C\[C@@H](C)[C@@H](O)[C@@H](C)C/C(C)=C/C=C/[C@H](OC)[C@@H]([C@@H](C)[C@@H](O)[C@H](C)[C@@]2(O)C[C@@H](O)[C@H](C)[C@@H](C(C)C)O2)OC1=O [Bafilomycin A1]
DR5 levels (DR5 [2]): increased levels of monomeric and oligomeric DR5 isoforms

Molecule: CO[C@H]1C[C@@H]2CS(=O)(=O)SC[C@H]2C[C@@H]1OC [dMtcyDTDO]
DR5 levels (DR5 [3]): did not increase DR5 levels | DR5 levels (DR5 [4]): did not increase DR5 levels | Breast tumor tissue histology (H&E) (012/LVM2/LR10 tumors): extensive death of tumor tissue | t1/2 in human liver microsomes [5]: 47.9 min

t1/2 in human liver microsomes: 11.9 min
Molecule: O=S1(=O)CC2CCCCC2CS1 (stereo not drawn) [tcyDTDO]

t1/2 in human liver microsomes: > 60 min
Molecule: O=S1(=O)CC2CC(F)C(F)CC2CS1 (stereo not drawn) [dFtcyDTDO]
DR5 levels (DR5 [6]): increased DR5 levels | DR5 levels (DR5 [3]): did not increase DR5 levels | DR5 levels (DR5 [4]): did not increase DR5 levels | DcR2 levels (DcR2): upregulation of DcR2 | DR5 levels and disulfide bonding (electrophoretic mobility) (DR5 [1]): altered DR5 levels and disulfide bonding

Molecule: Cn1cc(-c2ccc3c(c2)CCN3C(=O)Cc2cccc(C(F)(F)F)c2)c2c(N)ncnc21 [PERKi]
Protein synthesis (3H-Leucine incorporation) in the presence of Tunicamycin (protein synthesis): increased protein synthesis | Protein synthesis (3H-Leucine incorporation) in the presence of dFtcyDTDO (protein synthesis): further decreased protein synthesis | MET or PCSK9 processing (MET [7]): no effect on MET or PCSK9 processing | MET or PCSK9 processing (MET [8]): no effect on MET or PCSK9 processing | DR5 levels and disulfide bonding (electrophoretic mobility) (DR5 [1]): no discernable effect | Cell viability (MTT) (WM793 melanoma cells; PERKi alone): little effect on cell viability | Effect on dFtcyDTDO cytotoxicity (MTT) (WM793 melanoma cells; combination with dFtcyDTDO): strongly potentiated dFtcyDTDO cytotoxicity | Cell viability (MTT) ([9]; PERKi alone): little effect on cell viability | Effect on dFtcyDTDO cytotoxicity (MTT) ([9]; combination with dFtcyDTDO): strongly potentiated dFtcyDTDO cytotoxicity

Molecule: CC(C)(O)CNc1ncc(-c2ccnc(Nc3ccnc(Cl)c3)n2)c(CC2CC2)n1 [VPS34i]
DR5 levels (DR5 [2]): increased DR5 expression to a similar extent as Bafilomycin

Molecule: Tunicamycin
DR5 levels and disulfide bonding (electrophoretic mobility) (DR5 [1]): increased DR5 levels without altering its mobility

Molecule: CC(C)(C)c1nc(-c2ccc(NC(=O)Nc3cccc(C(F)(F)F)c3)c3ccccc23)c2c(N)nccn12 [KIRA-6]
Effect on DDA-induced DR5 upregulation and oligomerization (DR5 [1]): negated DR5 and TNFR1 upregulation by DDA treatment

Molecule: Cc1ccc2cc(-c3c(C)ccc(C(=O)c4c(-c5ccccc5)n(C)n(-c5ccccc5)c4=O)c3N)ccc2n1 [AMG44]
Effect on DDA-induced DR5 upregulation and oligomerization (DR5 [1]): potentiated DDA-induced DR5 upregulation and oligomerization

From paper PMC11989202 (Molecular cancer research : MCR, 2025)
